Key:
Format in all cases: functional
Set-up in all cases: scale not given: the % may be the effect or the level left
NCI/ADR-RES = assay: Growth inhibition of human NCI/ADR-RES cells assessed tumor cell growth at 10^-5 M
Summary of the method: (§1)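 NCI 60-human-tumor-cell-line panel screen. Each compound was tested at a single concentration of 10^-5 M, and percent growth of tumor cells was recorded for each cell line. Growth inhibition was expressed from these percent-growth values.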

[1] = Growth inhibition of human Hs 578T cells assessed tumor cell growth at 10^-5 M; summary of the method: as §1
NCI-H226 = assay: Growth inhibition of human NCI-H226 cells assessed tumor cell growth at 10^-5 M; summary of the method: as §1
HOP-92 = assay: Growth inhibition of human HOP92 cells assessed tumor cell growth at 10^-5 M; summary of the method: as §1
OVCAR-5 = assay: Growth inhibition of human OVCAR5 cells assessed tumor cell growth at 10^-5 M; summary of the method: as §1
MOLT-4 = assay: Growth inhibition of human MOLT4 cells assessed tumor cell growth at 10^-5 M; summary of the method: as §1
NCI-H322M = assay: Growth inhibition of human NCI-H322M cells assessed tumor cell growth at 10^-5 M; summary of the method: as §1
RXF 393 = assay: Growth inhibition of human RXF393 cells assessed tumor cell growth at 10^-5 M; summary of the method: as §1
MDA-MB-435 = assay: Growth inhibition of human MDA-MB-435 cells assessed tumor cell growth at 10^-5 M; summary of the method: as §1
NCI-H23 = assay: Growth inhibition of human NCI-H23 cells assessed tumor cell growth at 10^-5 M; summary of the method: as §1
NCI-H522 = assay: Growth inhibition of human NCI-H522 cells assessed tumor cell growth at 10^-5 M; summary of the method: as §1
UO-31 = assay: Growth inhibition of human UO31 cells assessed tumor cell growth at 10^-5 M
Summary of the method: (§2)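 Single-dose screen at 10^-5 M across the 60 human tumor cell line panel, run to NCI standards. The value is the percent growth of each cell line in the presence of compound. Compounds active at this dose moved on to five-concentration testing (10^-4 to 10^-8 M).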

A549 = assay: Growth inhibition of human A549 cells assessed tumor cell growth at 10^-5 M; summary of the method: as §1
COLO 205 = assay: Growth inhibition of human COLO205 cells assessed tumor cell growth at 10^-5 M; summary of the method: as §1
UACC-62 = assay: Growth inhibition of human UACC62 cells assessed tumor cell growth at 10^-5 M; summary of the method: as §2
SW-620 = assay: Growth inhibition of human SW620 cells assessed tumor cell growth at 10^-5 M; summary of the method: as §2
MDA-MB-231 = assay: Growth inhibition of human MDA-MB-231 cells assessed tumor cell growth at 10^-5 M; summary of the method: as §1
K562 = assay: Growth inhibition of human K562 cells assessed tumor cell growth at 10^-5 M; summary of the method: as §1
Malme-3M = assay: Growth inhibition of human MALME-3M cells assessed tumor cell growth at 10^-5 M; summary of the method: as §1
TK-10 = assay: Growth inhibition of human TK10 cells assessed tumor cell growth at 10^-5 M; summary of the method: as §2
HT-29 = assay: Growth inhibition of human HT-29 cells assessed tumor cell growth at 10^-5 M; summary of the method: as §1
T47D = assay: Growth inhibition of human T47D cells assessed tumor cell growth at 10^-5 M; summary of the method: as §2
OVCAR-8 = assay: Growth inhibition of human OVCAR8 cells assessed tumor cell growth at 10^-5 M; summary of the method: as §1
BT-549 = assay: Growth inhibition of human BT549 cells assessed tumor cell growth at 10^-5 M; summary of the method: as §1
HOP-62 = assay: Growth inhibition of human HOP62 cells assessed tumor cell growth at 10^-5 M; summary of the method: as §1
KM12 = assay: Growth inhibition of human KM12 cells assessed tumor cell growth at 10^-5 M; summary of the method: as §1
HL-60(TB) = assay: Growth inhibition of human HL-60(TB) cells assessed tumor cell growth at 10^-5 M
Summary of the method: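 HL-60(TB), part of the 60-line panel, tested at a single concentration of 10^-5 M. The read-out is percent tumor cell growth relative to untreated growth.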

SF-268 = assay: Growth inhibition of human SF268 cells assessed tumor cell growth at 10^-5 M; summary of the method: as §1
DU-145 = assay: Growth inhibition of human DU145 cells assessed tumor cell growth at 10^-5 M; summary of the method: as §1
SN12C = assay: Growth inhibition of human SN12C cells assessed tumor cell growth at 10^-5 M; summary of the method: as §1
[2] = Growth inhibition of human […] cells assessed tumor cell growth at 10^-5 M; summary of the method: as §1
SF-539 = assay: Growth inhibition of human SF539 cells assessed tumor cell growth at 10^-5 M; summary of the method: as §1
CAKI-1 = assay: Growth inhibition of human Caki1 cells assessed tumor cell growth at 10^-5 M; summary of the method: as §1
SK-MEL-2 = assay: Growth inhibition of human SK-MEL-2 cells assessed tumor cell growth at 10^-5 M; summary of the method: as §1
A498 = assay: Growth inhibition of human A498 cells assessed tumor cell growth at 10^-5 M; summary of the method: as §1
HCC 2998 = assay: Growth inhibition of human HCC2998 cells assessed tumor cell growth at 10^-5 M; summary of the method: as §1
786-0 = assay: Growth inhibition of human 786-0 cells assessed tumor cell growth at 10^-5 M; summary of the method: as §1
SK-MEL-5 = assay: Growth inhibition of human SK-MEL-5 cells assessed tumor cell growth at 10^-5 M; summary of the method: as §1
NCI-H460 = assay: Growth inhibition of human NCI-H460 cells assessed tumor cell growth at 10^-5 M; summary of the method: as §1
SNB-19 = assay: Growth inhibition of human SNB19 cells assessed tumor cell growth at 10^-5 M; summary of the method: as §2
M14 = assay: Growth inhibition of human M14 cells assessed tumor cell growth at 10^-5 M; summary of the method: as §1
UACC-257 = assay: Growth inhibition of human UACC257 cells assessed tumor cell growth at 10^-5 M; summary of the method: as §2
LOX IMVI = assay: Growth inhibition of human LOXIMVI cells assessed tumor cell growth at 10^-5 M; summary of the method: as §1
OVCAR-3 = assay: Growth inhibition of human OVCAR3 cells assessed tumor cell growth at 10^-5 M; summary of the method: as §1
CCRF-CEM = assay: Growth inhibition of human CCRF-CEM cells assessed tumor cell growth at 10^-5 M; summary of the method: as §1
MDA-MB-468 = assay: Growth inhibition of human MDA-MB-468 cells assessed tumor cell growth at 10^-5 M; summary of the method: as §1
SK-OV-3 = assay: Growth inhibition of human SKOV3 cells assessed tumor cell growth at 10^-5 M; summary of the method: as §1
IGROV-1 = assay: Growth inhibition of human IGROV1 cells assessed tumor cell growth at 10^-5 M; summary of the method: as §1
HCT-15 = assay: Growth inhibition of human HCT15 cells assessed tumor cell growth at 10^-5 M; summary of the method: as §1
U-251 = assay: Growth inhibition of human U251 cells assessed tumor cell growth at 10^-5 M; summary of the method: as §2
PC-3 = assay: Growth inhibition of human PC3 cells assessed tumor cell growth at 10^-5 M; summary of the method: as §1
HCT-116 = assay: Growth inhibition of human HCT116 cells assessed tumor cell growth at 10^-5 M; summary of the method: as §1
ACHN = assay: Growth inhibition of human ACHN cells assessed tumor cell growth at 10^-5 M; summary of the method: as §1

C#CCN1C(=O)/C(=C\c2cn(CC#C)c3ccccc23)c2ccccc21
Activity (NCI/ADR-RES): 106% | Activity [1]: 105% | Activity (NCI-H226): 86.5% | Activity (HOP-92): 75.1% | Activity (OVCAR-5): 101% | Activity (MOLT-4): 87.3% | Activity (NCI-H322M): 110% | Activity (RXF 393): 126% | Activity (MDA-MB-435): 114% | Activity (NCI-H23): 92% | Activity (NCI-H522): 96.6% | Activity (UO-31): 74.9% | Activity (A549): 98.9% | Activity (COLO 205): 77.9% | Activity (UACC-62): 78.4% | Activity (SW-620): 102% | Activity (MDA-MB-231): 82.7% | Activity (K562): 87.4% | Activity (Malme-3M): 161% | Activity (TK-10): 112% | Activity (HT-29): 101% | Activity (T47D): 96.4% | Activity (OVCAR-8): 95.6% | Activity (BT-549): 96.7% | Activity (HOP-62): 102% | Activity (KM12): 101% | Activity (HL-60(TB)): 101.9% | Activity (SF-268): 95.6% | Activity (DU-145): 109% | Activity (SN12C): 89.2% | Activity [2]: 90.9% | Activity (SF-539): 91.5% | Activity (CAKI-1): 120% | Activity (SK-MEL-2): 99.8% | Activity (A498): 101% | Activity (HCC 2998): 107% | Activity (786-0): 109% | Activity (SK-MEL-5): 91% | Activity (NCI-H460): 98.6% | Activity (SNB-19): 96.7% | Activity (M14): 98.6% | Activity (UACC-257): 97.8% | Activity (LOX IMVI): 103% | Activity (OVCAR-3): 102% | Activity (CCRF-CEM): 86% | Activity (MDA-MB-468): 133% | Activity (SK-OV-3): 97.8% | Activity (IGROV-1): 91.2% | Activity (HCT-15): 104% | Activity (U-251): 98.4% | Activity (PC-3): 80% | Activity (HCT-116): 97.4% | Activity (ACHN): 92.7%
